# Legend:
# [1] = system: Enterobacter cloacae; test: Effect on growth of Enterobacter cloacae ATCC BAA 1143 assessed as bacterial growth inhibition measured after 16 to 18 hrs grown in tryptic soy medium by CLSI method; format: organism-based; conditions: in vivo
# Summary of the method: (§1)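 CLSI microdilution. Colonies from TSA (16-20 h, 37 °C) suspended in PBS to 0.5 McFarland, then diluted in TSB to ~10^5 CFU/mL. Incubated with serial compound dilutions for 16-20 h at 37 °C. MIC is the lowest concentration inhibiting growth.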
# [2] = system: Escherichia coli; test: Effect on growth of Escherichia coli ATCC 25922 assessed as bacterial growth inhibition measured after 16 to 18 hrs by CLSI method; format: organism-based; conditions: in vivo; summary of the method: as §1
# [3] = system: Clostridioides difficile; test: Antibacterial activity against Clostridium difficile 4118 ATCC BAA 1870 assessed as bacterial growth inhibition incubated for 48 hrs under anaerobic condition by CLSI protocol-based assay; format: functional; conditions: 4118 ATCC BAA 1870, 48 h
# Summary of the method: (§2)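 Broth microdilution following CLSI guidance. Strains pre-grown anaerobically on BHIS agar (BHI plus yeast extract, vitamin K1, hemin) at 37 °C for 48 h. ~10^5 CFU/mL in BHIS broth added to serial compound dilutions. Incubated anaerobically at 37 °C for 48 h. MIC is the lowest concentration showing visible growth inhibition.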
# [4] = system: Bifidobacterium bifidum; test: Effect on growth of Bifidobacterium bifidum 212A ATCC 11863 measured after 48 hrs in anerobic conditions by CLSI method; format: organism-based; conditions: in vivo
# [5] = Effect on growth of Lactobacillus gasseri EX336960VC03 HM 400 measured after 48 hrs in 5% CO2 by CLSI method; conditions: lactobacillus gasseri ex336960vc03, 48 h
# [6] = system: Clostridioides difficile; test: Antibacterial activity against Clostridium difficile VPI 10463 ATCC 43255 assessed as bacterial growth inhibition incubated for 48 hrs under anaerobic condition by CLSI protocol based assay; format: functional; conditions: ATCC 43255 VPI 10463, 48 h; summary of the method: as §2
# [7] = system: Lacticaseibacillus paracasei; test: Effect on growth of Lactobacillus casei ATCC 334 measured after 48 hrs in 5% CO2 by CLSI method
# [8] = Effect on growth of Lactobacillus crispatus JV-V01 HM 103 measured after 48 hrs in 5% CO2 by CLSI method; conditions: lactobacillus crispatus jv-v01, 48 h
# [9] = system: HRT-18 cell line; test: Cytotoxicity against human HRT18 cells at > 256 uM measured after 2 hrs by MTS assay; format: cell-based; conditions: hrt-18, 2 h
# [10] = system: Caco-2; test: Cytotoxicity against human Caco2 cells at > 256 uM measured after 2 hrs by MTS assay; format: cell-based; conditions: caco-2, 2 h
# [11] = system: Vero; test: Cytotoxicity against African green monkey Vero cells at > 256 uM measured after 2 hrs by MTS assay; format: cell-based; conditions: chlorocebus sabaeus
Compound,MIC [3] [µM],MIC [6] [µM],also measured
Cc1nc2c([N+](=O)[O-])scc2c(=O)[nH]1,38,38,MIC [1]: > 700 µM; MIC [2]: > 700 µM; MIC [4]: > 700 µM; MIC [5]: > 700 µM; MIC [7]: > 700 µM; MIC [8]: > 700 µM
Cc1nc2c([N+](=O)[O-])csc2c(=O)n1Cc1ccc(C#N)cc1,25,50,–
Cc1nc2c(F)cccc2c(=O)[nH]1,> 718,> 718,–
Cc1nc2c(N)cccc2c(=O)[nH]1,> 730,> 730,–
N#Cc1ccc(/C=C/c2nc3c([N+](=O)[O-])csc3c(=O)[nH]2)cc1,> 197,> 197,–
O=C(O)c1ccc(/C=C/c2nc3c([N+](=O)[O-])csc3c(=O)[nH]2)o1,> 384,> 384,–
Cc1nc2c([N+](=O)[O-])csc2c(=O)n1-c1ccc(-c2ccccc2)cc1,352,176,–
O=c1[nH]c(/C=C/c2cccs2)nc2c([N+](=O)[O-])csc12,13,13,–
CCOC(=O)Cn1c(C)nc2c([N+](=O)[O-])csc2c1=O,54,54,–
COc1ccc(Cn2c(C)nc3c([N+](=O)[O-])csc3c2=O)cc1,24,24,–
O=c1[nH]cnc2c([N+](=O)[O-])csc12,20,10,–
Cc1nc2c([N+](=O)[O-])csc2c(=O)n1Cc1ccccc1,7,56,MIC [1]: > 850 µM; Activity [9]: Non-Toxic; MIC [2]: > 850 µM; MIC [4]: > 425 µM; Activity [10]: Non-Toxic; MIC [5]: > 425 µM; MIC [7]: > 425 µM; Activity [11]: Non-Toxic; MIC [8]: > 425 µM
O=c1[nH]c(-c2cccc([N+](=O)[O-])c2)nc2c([N+](=O)[O-])csc12,50,50,–
CCCc1nc2c([N+](=O)[O-])csc2c(=O)[nH]1,67,67,–
Cc1nc2cscc2c(=O)[nH]1,192,768,–
Cc1nc2c([N+](=O)[O-])csc2c(=O)n1Cc1cccc([N+](=O)[O-])c1,23,23,–
COc1ccc(/C=C/c2nc3c([N+](=O)[O-])csc3c(=O)[nH]2)cc1,12,12,–
C#Cc1ccc(/C=C/c2nc3c([N+](=O)[O-])csc3c(=O)[nH]2)cc1,6,12,–
O=[N+]([O-])c1csc2c(Cl)nc(/C=C/c3ccc(F)cc3)nc12,95,95,–
Cc1nc2c([N+](=O)[O-])csc2c(=O)n1-c1cccc(C(=O)O)c1,> 386,193,–
Cc1nc2c([N+](=O)[O-])csc2c(=O)n1CCc1ccccc1,13,13,–
Cc1nc2c([N+](=O)[O-])coc2c(=O)[nH]1,41,41,MIC [1]: > 700 µM; MIC [2]: > 700 µM; MIC [4]: > 700 µM; MIC [5]: > 700 µM; MIC [7]: > 700 µM; MIC [8]: > 700 µM
Cc1nc(Nc2ccccc2)c2scc([N+](=O)[O-])c2n1,28,14,–
O=c1[nH]c(/C=C/c2ccccc2)nc2c([N+](=O)[O-])csc12,13,52,–
O=c1[nH]c(/C=C/c2ccc([N+](=O)[O-])cc2)nc2c([N+](=O)[O-])csc12,24,12,–
GENTAMICIN,–,–,MIC [1]: <= 1 uM; MIC [2]: 8 µM
Cc1csc2c(O)ncnc12,> 770,> 770,–
CCc1nc2c([N+](=O)[O-])csc2c(=O)[nH]1,35,35,–

Compound,MIC [3] [µM],MIC [6] [µM],also measured
CN[C@H](CC(C)C)C(=O)N[C@H]1C(=O)N[C@@H](CC(N)=O)C(=O)N[C@H]2C(=O)N[C@H]3C(=O)N[C@H](C(=O)N[C@H](C(=O)O)c4cc(O)cc(O)c4-c4cc3ccc4O)[C@H](O)c3ccc(c(Cl)c3)Oc3cc2cc(c3O[C@@H]2O[C@H](CO)[C@@H](O)[C@H](O)[C@H]2O[C@H]2C[C@](C)(N)[C@H](O)[C@H](C)O2)Oc2ccc(cc2Cl)[C@H]1O [VANCOMYCIN],0.7,0.3,MIC [5]: <= 1 uM; MIC [8]: <= 1 uM
O=[N+]([O-])c1csc2c(N3CCOCC3)nc(/C=C/c3ccc(F)cc3)nc12,166,166,–
Cc1nc2c([N+](=O)[O-])csc2c(=O)n1-c1ccc(C(C)C)cc1,> 389,> 389,–
O=c1[nH]cnc2ccc([N+](=O)[O-])cc12,335,335,MIC [1]: > 700 µM; MIC [2]: > 700 µM; MIC [4]: > 700 µM; MIC [5]: > 700 µM; MIC [7]: > 700 µM; MIC [8]: > 700 µM
Cc1nc2c([N+](=O)[O-])csc2c(=O)n1CC(=O)N1CCOCC1,47,94,–
Cc1nc2ccsc2c(=O)[nH]1,> 770,385,–
Cc1nc2c(C)csc2c(=O)[nH]1,> 710,> 710,–
Cc1nc2c([N+](=O)[O-])csc2c(=O)n1CC(=O)O,> 475,> 475,–
O=c1[nH]c(/C=C/c2cccc(F)c2)nc2c([N+](=O)[O-])csc12,13,13,–
Cc1nc2c([N+](=O)[O-])cccc2c(=O)[nH]1,312,156,MIC [1]: > 700 µM; MIC [2]: > 700 µM; MIC [4]: > 700 µM; MIC [5]: > 700 µM; MIC [7]: > 700 µM; MIC [8]: > 700 µM
COc1ccc(-n2c(C)nc3c([N+](=O)[O-])csc3c2=O)cc1,202,101,–
Cc1nc2ncccc2c(=O)[nH]1,> 794,> 794,–
Cc1nc2ccoc2c(=O)[nH]1,> 852,> 852,–
Cc1ncc([N+](=O)[O-])n1CCO [METRONIDAZOLE],0.7,1.5,MIC [4]: > 1496 µM; MIC [5]: > 1496 µM; MIC [7]: 47 µM; MIC [8]: > 1496 µM
O=c1[nH]c(/C=C/c2ccc(O)cc2)nc2c([N+](=O)[O-])csc12,26,13,–
Cc1nc2c([N+](=O)[O-])csc2c(=O)n1CC(=O)N1CCN(C)CC1,91,91,–
Cc1nc2c([N+](=O)[O-])csc2c(=O)n1CC(=O)Nc1ccccc1,46,23,–
O=c1c2scc([N+](=O)[O-])c2nc(/C=C/c2ccc(F)cc2)n1Cc1ccccc1,157,157,–
Cc1nc2c([N+](=O)[O-])csc2c(=O)n1Cc1ccccc1[N+](=O)[O-],23,23,–
Cc1nc(Cl)c2scc([N+](=O)[O-])c2n1,17,34,–
O=C(O)c1ccc(/C=C/c2nc3c([N+](=O)[O-])csc3c(=O)[nH]2)cc1,46,184,–
O=c1[nH]c(/C=C/c2ccc(Cl)cc2)nc2c([N+](=O)[O-])csc12,6,6,MIC [1]: > 767 µM; Activity [9]: Non-Toxic; MIC [2]: > 767 µM; MIC [4]: > 767 µM; Activity [10]: Non-Toxic; MIC [5]: > 767 µM; MIC [7]: > 767 µM; Activity [11]: Non-Toxic; MIC [8]: > 767 µM
O=c1[nH]c(/C=C/c2ccco2)nc2c([N+](=O)[O-])csc12,27,27,–
Oc1ncnc2ccsc12,420,840,–
O=c1[nH]c(/C=C/c2ccccc2F)nc2c([N+](=O)[O-])csc12,6,12,MIC [1]: > 807 µM; Activity [9]: Non-Toxic; MIC [2]: > 807 µM; MIC [4]: > 807 µM; Activity [10]: Non-Toxic; MIC [5]: > 807 µM; MIC [7]: > 807 µM; Activity [11]: Non-Toxic; MIC [8]: > 807 µM
O=c1[nH]c(-c2ccccc2)nc2ccsc12,> 560,> 560,–
Cc1nc2c([N+](=O)[O-])csc2c(=O)n1CC(=O)OC(C)(C)C,49,98,–

# From ChEMBL document CHEMBL4334504 (J Med Chem, 2019)
